# According to ChEMBL document CHEMBL1157061, “Polybioside, a neuroactive compound from the venom of the social wasp Polybia paulista” (J Nat Prod, 2010):
# Activity calls are given as the source filed them. The rule behind the calls is not given here.
# How the values were obtained:
# [1] = system: Rattus norvegicus; experiment: Neurotoxicity in Wistar rat assessed as loss of sensor motor reflexes at 10 ng/kg, icv after 30 mins by wire suspension test; assay type: toxicity, organism-based; settings: in vivo, icv_or_intrathecal, 1e-05 mg/kg, 0.5 h
# How it was run: (§1)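 Adult male Wistar rats (250-300 g, acclimated one week) received 10 ng/kg ICV in 0.9% saline through a cannula placed about 2 h earlier. Behaviour was observed afterwards, including convulsions, piloerection and eye signs. Sensorimotor reflexes were scored by righting reflex and wire suspension test, with follow-up to recovery at 80 min.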
# [2] = system: Rattus norvegicus; experiment: Neuronal activity in Wistar rat brain lateral septal nucleus dorsal assessed as c-Fos-immunoreactive neurons at 0.1 ug/ul, icv after 2 hrs by immunohistochemistry analysis; assay type: functional, tissue-based
# How it was run: (§2)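 Adult male Wistar rats (250-300 g) were acclimated for one week and handled twice daily. An ICV cannula was placed about 2 h before dosing. Compound was given ICV in 10 µL 0.9% saline; saline-only controls (n = 3). After 2 h, rats were perfused with 4% formaldehyde (pH 9.5). Coronal 30 µm sections were stained with rabbit anti-c-Fos (1:5000, 18 h, RT), biotinylated goat anti-rabbit, ABC and DAB, with thionin counterstain. Immunoreactive cells were counted in fixed areas; Student's t-test, p<0.05.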
# [3] = system: Rattus norvegicus; experiment: Neurotoxicity in Wistar rat assessed as tonic clonic crises at 10 ng/kg, icv up to 10 mins; assay type: toxicity, organism-based; settings: in vivo, icv_or_intrathecal, 1e-05 mg/kg; how it was run: as §1
# [4] = system: Brain; experiment: Neuronal activity in Wistar rat brain reuniens nucleus assessed as c-Fos-immunoreactive neurons at 0.1 ug/ul, icv after 2 hrs by immunohistochemistry analysis; assay type: functional, tissue-based; how it was run: as §2
# [5] = system: Hypothalamus; experiment: Neuronal activity in Wistar rat brain paraventricular nucleus of hypothalamus assessed as c-Fos-immunoreactive neurons at 0.1 ug/ul, icv after 2 hrs by immunohistochemistry analysis; assay type: functional, tissue-based; how it was run: as §2
# [6] = system: Brain; experiment: Neuronal activity in Wistar rat brain dorsal intermediate nucleus assessed as c-Fos-immunoreactive neurons at 0.1 ug/ul, icv after 2 hrs by immunohistochemistry analysis; assay type: functional, tissue-based; how it was run: as §2
# [7] = system: Rattus norvegicus; experiment: Neuronal activity in Wistar rat brain piriform cortex assessed as c-Fos-immunoreactive neurons at 0.1 ug/ul, icv after 2 hrs by immunohistochemistry analysis; assay type: functional, tissue-based; how it was run: as §2
# [8] = system: Thalamus; experiment: Neuronal activity in Wistar rat brain paraventricular nucleus of thalamus assessed as c-Fos-immunoreactive neurons at 0.1 ug/ul, icv after 2 hrs by immunohistochemistry analysis; assay type: functional, tissue-based; how it was run: as §2
# [9] = system: Rattus norvegicus; experiment: Neurotoxicity in Wistar rat assessed as partial closing of eyelids with porphyrin accumulation at 10 ng/kg, icv after 10 mins up to 30 mins; assay type: toxicity, organism-based, Eyelid; settings: in vivo, icv_or_intrathecal, 1e-05 mg/kg; how it was run: as §1
# [10] = system: Rattus norvegicus; experiment: Neurotoxicity in Wistar rat at 100 ng/kg, iv; assay type: toxicity, organism-based; settings: in vivo, 0.0001 mg/kg
# How it was run: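 Given peripherally at 100 ng/kg through an intravenous catheter placed in Wistar rats anaesthetised with chloral hydrate (7%, 350 mg/kg ip), to test passage across the blood-brain barrier; behaviour was then observed.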
# [11] = system: Rattus norvegicus; experiment: Neurotoxicity in Wistar rat assessed as convulsion at 10 ng/kg, icv after 5 mins; assay type: toxicity, organism-based; settings: in vivo, icv_or_intrathecal, 1e-05 mg/kg; how it was run: as §1
# [12] = system: Rattus norvegicus; experiment: Neurotoxicity in Wistar rat assessed as localized diffuse piloerection around neck at 10 ng/kg, icv up to 10 mins; assay type: toxicity, organism-based; settings: in vivo, icv_or_intrathecal, 1e-05 mg/kg; how it was run: as §1
# [13] = system: Rattus norvegicus; experiment: Neurotoxicity in Wistar rat assessed as localized diffuse piloerection on head at 10 ng/kg, icv up to 10 mins; assay type: toxicity, organism-based; settings: in vivo, icv_or_intrathecal, 1e-05 mg/kg; how it was run: as §1
# [14] = system: Hippocampus; experiment: Neuronal activity in Wistar rat brain hippocampus assessed as c-Fos-immunoreactive neurons at 0.1 ug/ul, icv after 2 hrs by immunohistochemistry analysis; assay type: functional, tissue-based; how it was run: as §2
# [15] = system: Brain; experiment: Neuronal activity in Wistar rat brain anterior hyphalamic area assessed as c-Fos-immunoreactive neurons at 0.1 ug/ul, icv after 2 hrs by immunohistochemistry analysis; assay type: functional, tissue-based; how it was run: as §2
# [16] = system: Rattus norvegicus; experiment: Neuronal activity in Wistar rat brain rhomboid nucleus assessed as c-Fos-immunoreactive neurons at 0.1 ug/ul, icv after 2 hrs by immunohistochemistry analysis; assay type: functional, tissue-based; settings: Rhomboidal nucleus; how it was run: as §2
# [17] = system: Brain; experiment: Neuronal activity in Wistar rat brain dorsomedial hyphalamic nucleus assessed as c-Fos-immunoreactive neurons at 0.1 ug/ul, icv after 2 hrs by immunohistochemistry analysis; assay type: functional, tissue-based; how it was run: as §2
smiles,measurement,setting,value
N=C(CCc1c[nH]cn1)O[C@H]1O[C@H](CO)[C@@H](O)[C@H](O)[C@H]1O [POLYBIOSIDE],Activity,[1],Toxic
same,Activity,[2],Active
same,Activity,[3],Toxic
same,Activity,[4],Active
same,Activity,[5],Active
same,Activity,[6],Active
same,Activity,[7],Active
same,Activity,[8],Active
same,Activity,[9],Toxic
same,Activity,[10],Toxic
same,Activity,[11],Toxic
same,Activity,[12],Toxic
same,Activity,[13],Toxic
same,Activity,[14],Active
same,Activity,[15],Active
same,Activity,[16],Active
same,Activity,[17],Active
